Results taken from ChEMBL document CHEMBL1126041, “Leukotriene B4 receptor antagonists: the LY255283 series of hydroxyacetophenones” (J Med Chem, 1992).

Assays:
[1] = target: Leukotriene B4 receptor (Homo sapiens) (UniProt Q9NPC1+Q15722); test: Inhibition of [3H]LTB4 binding to leukotriene B4 receptor of human peripheral neutrophils (PMN) at a concentration of 0.1 uM.; assay type: protein assay
Outline: (§1)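 Neutrophils isolated by Ficoll-Hypaque centrifugation, dextran 70 sedimentation and hypotonic lysis (≥90% neutrophils, ≥90% viable), 2 × 10^7 cells/mL in Hank's balanced salt solution with 0.1% ovalbumin. Compound in DMSO plus 2.65 nM [3H]LTB4 (stock), 10 min at 4 °C. Cells spun through dibutyl/dinonyl phthalate (7:2), pellet counted by scintillation. Triplicate incubations averaged. Reported as % inhibition of specific binding; nonspecific binding taken with >2000-fold excess unlabeled LTB4.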

[2] = target: Leukotriene B4 receptor 1 (Homo sapiens) (UniProt Q15722); test: Inhibition of binding of [3H]LTB4 to the leukotriene B4 receptor of human peripheral neutrophils (PMN) at a concentration of 10 uM.; outline: as §1
[3] = target: Leukotriene B4 receptor 1 (Homo sapiens) (UniProt Q15722); test: Inhibition of [3H]LTB4 binding to leukotriene B4 receptor from human peripheral neutrophils (PMN), at a concentration of 1 uM; outline: as §1

Chain of Leukotriene B4 receptor 1 (Homo sapiens) (Q15722 whole entry): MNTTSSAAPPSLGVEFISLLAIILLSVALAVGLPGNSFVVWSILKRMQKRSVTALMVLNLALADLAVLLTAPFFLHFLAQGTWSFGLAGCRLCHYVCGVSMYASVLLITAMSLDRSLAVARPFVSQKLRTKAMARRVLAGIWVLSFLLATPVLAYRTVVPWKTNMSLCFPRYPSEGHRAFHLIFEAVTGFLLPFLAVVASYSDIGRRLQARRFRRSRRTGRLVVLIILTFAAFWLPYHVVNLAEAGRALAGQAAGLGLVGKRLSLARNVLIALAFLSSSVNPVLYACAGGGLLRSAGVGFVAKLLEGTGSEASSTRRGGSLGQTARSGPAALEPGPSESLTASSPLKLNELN
Chain of Leukotriene B4 receptor (Homo sapiens) (Q15722 whole entry, looked up): as the sequence (Q15722 whole entry) above
Chain of Leukotriene B4 receptor (Homo sapiens) (Q9NPC1 whole entry, looked up): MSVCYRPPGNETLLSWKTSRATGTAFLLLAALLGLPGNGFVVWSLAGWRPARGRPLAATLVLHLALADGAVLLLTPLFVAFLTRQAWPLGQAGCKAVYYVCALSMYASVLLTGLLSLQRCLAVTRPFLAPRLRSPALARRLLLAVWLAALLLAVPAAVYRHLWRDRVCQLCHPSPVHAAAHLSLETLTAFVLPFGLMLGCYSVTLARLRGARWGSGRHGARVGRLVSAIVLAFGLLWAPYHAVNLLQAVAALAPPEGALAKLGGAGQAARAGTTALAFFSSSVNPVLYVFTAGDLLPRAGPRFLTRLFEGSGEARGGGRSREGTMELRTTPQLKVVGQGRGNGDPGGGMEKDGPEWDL

C=CCc1cc(C(C)=O)c(O)cc1OCc1cccc(C#N)c1
inhibition [1]: 25% | inhibition [2]: 71% | inhibition [3]: 58%
